The results in this text go back to the RNAGym collection of RNA variant scans (doi:10.1126/science.aae0568).

First the molecules themselves.
B1: tRNA (parent)
chain: GUUCCGUUGGCGUAAUGGUAACGCGUCUCCCUCCUAAGGAGAAGACUGCGGGUUCGAGUCCCGUACGGAACG

Fewer inactive variants are shown than the library holds.

The variants in the series derive from B1. Description: yeast fitness relative to wild type (ratio to wild type); higher = fitter; tRNA-Arg(CCU), competitive growth, 37 C, YPD. The procedure, abridged:
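Genotype frequency changes were the basis for Darwinian fitness relative to wild type. The frequencies came from 100-nucleotide paired-end sequencing of gene amplicons from the start population and each end population of pooled yeast strains with tRNA-Arg(CCU) gene variants at the native locus. Competition ran in YPD at 37°C for 24 hours in six replicates, genotypes needed ≥ 100 starting reads, and estimates < 0.5 were set to 0.5.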
Consider C11U C22U A65U A69U, for which the yeast fitness was no more than 0.5. C11U A21U G41C: the yeast fitness stood at 0.603. For the variant C11G A40C, the yeast fitness was determined as 0.6. For the variant C11G C24A U28G A36G G63A, the yeast fitness is no more than 0.5. For the variant C11U C27A U54G, the yeast fitness is no more than 0.5.

On to C11G G12A A42U C61A A65U, for which the yeast fitness came out at 0.528. Turning to C11U A14U U16C, the yeast fitness was no more than 0.5. In the case of C11G G23C A36U G44C G68A, the yeast fitness is 0.717. In the case of C11U C34G A69C, the yeast fitness was determined as 0.535. Regarding C11G G12A G41C C66A G67C, the yeast fitness was determined as 0.596. For the variant C11G G39C G50C, the yeast fitness came to 0.545.

On to C11U C22G A70C, for which the yeast fitness came to 0.669. For the variant C11U C30U G52C, the yeast fitness is no more than 0.5. As for C11G C66A, the yeast fitness is no more than 0.5. As to C11G C66U, the yeast fitness was found to be 0.615. Under C11G A15C C24G C46A stands 0.546. Under C11U G17A C29A stands no more than 0.5; under C11G G12A C22U G44A, no more than 0.5. On to C11U G39C G68C, for which the yeast fitness is no more than 0.5. As to C11U A15U G56C, the yeast fitness is no more than 0.5. As for C11U G44A C49U, the yeast fitness turned out to be 0.81. In the case of C11U G23C G41A C62A it was no more than 0.5; in that of C11U G12C, 0.75. Under C11U C24U C29G G38A A40C C61A A65G stands no more than 0.5; under C11U C30A, 0.823; under C11G G17A A37U A70G, no more than 0.5.

With C11G C24G C49U, the yeast fitness was no more than 0.5. For C11G C22U C27U U47A G52C, the yeast fitness is 0.67. Under C11G C29U C34U G51C C66U stands no more than 0.5; under C11U C24G U59A C60A, no more than 0.5. As to C11G A36U A42G A43C C49U A57U A65C, the yeast fitness was no more than 0.5. Consider C11G C34U C55G, for which the yeast fitness was determined as 0.689. Regarding C11G A21U C24U, the yeast fitness was no more than 0.5. On to C11G C29A, for which the yeast fitness was 0.518. As to C11U C31U A40C, the yeast fitness was 0.697. Under C11U A20G G23C C31U C46G A70U stands no more than 0.5.

As for C11G C22U U53C G68C, the yeast fitness stood at 0.521. Under C11G C22U A36C G52C C66U stands no more than 0.5. Take C11U A21C A42G: the yeast fitness amounted to 0.523.

On to C11G A21G A57G, for which the yeast fitness was no more than 0.5. C11G A20G A43U U47A A65U G67C: the yeast fitness is no more than 0.5. Regarding C11G C24G C27A U28C A65U, the yeast fitness is 0.533.

As for C11U A37G G51A, the yeast fitness is 0.568. For the variant C11U G18C C31U, the yeast fitness is no more than 0.5. In the case of C11U G18C A21G it was 0.571. For C11U A20U C22A C66G, the yeast fitness was no more than 0.5.

C11U C22G A36G: the yeast fitness was 0.675. On to C11U A20G C22A G23C U28G A43G A57G A70U, for which the yeast fitness came out at 0.587.

With C11G U35C A43C G52C U54A, the yeast fitness worked out at 0.644.

For C11G C46U C49A C55U A69U, the yeast fitness amounted to 0.536. With C11G C30A G44C G52C U64G, the yeast fitness was no more than 0.5. Consider C11U A21G A37U G41A, for which the yeast fitness is no more than 0.5. Turning to C11U C22A C29G C33U A70C, the yeast fitness worked out at 0.551.

For the variant C11U A20G G48A C55G A57U, the yeast fitness was no more than 0.5. Turning to C11U G17A A40C, the yeast fitness was no more than 0.5. Under C11G C24A G48C U54G C55U C66U stands no more than 0.5. Consider C11U C55A C66A, for which the yeast fitness is no more than 0.5. C11U A20G A36C C49G C61G C62G: the yeast fitness was no more than 0.5. Turning to C11U A20C C22G, the yeast fitness was 0.576. For the variant C11U A14C C30G A40G C49A G68A, the yeast fitness was found to be 0.537. In the case of C11U A14U U19G it was no more than 0.5; in that of C11G A42U A43C, no more than 0.5; in that of C11G C24G C27A U28C C66U, no more than 0.5.

C11U A37G: the yeast fitness stood at 0.896.

Regarding C11U C66U A69G, the yeast fitness was determined as 0.639. In the case of C11U A45C G52C C61U it was no more than 0.5; in that of C11G C31U C33U, 0.509. For C11U A14G A57G U59C A69U, the yeast fitness is no more than 0.5. Consider C11G U13G A21G G63A, for which the yeast fitness was no more than 0.5. For C11G A15G C24G C46G G67A, the yeast fitness was no more than 0.5. On to C11G G50U C62G, for which the yeast fitness is no more than 0.5. As to C11U A20C C49G G67A, the yeast fitness is no more than 0.5. With C11U G17C A21U G56A, the yeast fitness is no more than 0.5. For C11G U28C U54C G58A, the yeast fitness turned out to be 0.53. Consider C11G U19A C31U A43G G52C, for which the yeast fitness was no more than 0.5.

As for C11G C31G A36U, the yeast fitness is no more than 0.5. Regarding C11G C55G A57C, the yeast fitness was no more than 0.5. Consider C11G G12C, for which the yeast fitness amounted to 0.7. C11U G23C C27A A69U: the yeast fitness is no more than 0.5. Turning to C11G A15U A65C, the yeast fitness amounted to 0.544. Take C11U A42C: the yeast fitness is 0.91. Take C11U A42G: the yeast fitness is 0.917. For C11U A15G A65C, the yeast fitness worked out at 0.713. With C11U A57U C60G G68C, the yeast fitness was no more than 0.5.

C11G A21U C30A G44A G52C A65U: the yeast fitness was determined as 0.507. In the case of C11G U26C G67C A69C, the yeast fitness was no more than 0.5.

As to C11U C24U C29G G38A A40C, the yeast fitness was no more than 0.5. For C11G C55G, the yeast fitness amounted to 0.594. Regarding C11G G41A U53C, the yeast fitness was no more than 0.5. In the case of C11U C27G A43U G63A it was no more than 0.5; in that of C11G U47A G48A, 0.58; in that of C11U C55U U59C A65C, no more than 0.5. Under C11G A37C A45U G68C stands no more than 0.5; under C11U A15U G38A G56A, no more than 0.5; under C11G U16G G38C U54A C66A, 0.648.

Turning to C11U C49G C62U, the yeast fitness is no more than 0.5.

Take C11G A37U C46U G63U: the yeast fitness is no more than 0.5. For the variant C11G G12C A20C C24G A37G G68A A69C, the yeast fitness was no more than 0.5.

As to C11G G23C A37G A57C, the yeast fitness worked out at 0.979. In the case of C11G U32A A37C G39A A43G G58C C60A C62U it was no more than 0.5. For the variant C11U C49U G56A A65C, the yeast fitness was no more than 0.5. Take C11G C31U G67C: the yeast fitness is 0.632. On to C11U A21G C24A C49U A65C, for which the yeast fitness was no more than 0.5. For C11U G12A G51C C62U, the yeast fitness is no more than 0.5.

C11U C66G A69U: the yeast fitness was found to be 0.555. Consider C11G A20C C49A U54G, for which the yeast fitness was no more than 0.5. Under C11U C31G C49U G67A stands no more than 0.5; under C11G U32C, 0.597. In the case of C11U C29G C33U C60U A65U A69U it was no more than 0.5; in that of C11U C55U, 0.8. C11U C55A: the yeast fitness was 0.678. Under C11U A15G C24G C27G C31U G41C C49U stands no more than 0.5. In the case of C11U A20U C24U C29A U59A G67C A69C, the yeast fitness is no more than 0.5. In the case of C11G U13C G58C A69U, the yeast fitness was no more than 0.5. As to C11U A45U C66A, the yeast fitness was 0.659. For the variant C11U A21C C22G U54C C62A, the yeast fitness is no more than 0.5. In the case of C11G A15G U26G C66U, the yeast fitness is no more than 0.5. Under C11U C29A A36U G50C C55G C61G stands 0.592; under C11G A15C, 0.528. Regarding C11U C24G A57G, the yeast fitness was no more than 0.5.

With C11G C24U C49U, the yeast fitness was no more than 0.5. As to C11U A14G C27U C31U A36C G44C A45G G56C, the yeast fitness was no more than 0.5. C11G A20U A45C: the yeast fitness is no more than 0.5. As for C11U A37G G48A, the yeast fitness turned out to be 0.597. As for C11G C30A U47G U53C, the yeast fitness was 0.597. Take C11U C29G A37C A42U A57G G67A: the yeast fitness is 0.566.

As for C11U C22U A43C C49U C55G C61U, the yeast fitness was no more than 0.5. On to C11U G18A A36U G48C C49U, for which the yeast fitness came to 0.558. For C11U C24G A36C A37G A70C, the yeast fitness is no more than 0.5.

Consider C11G A57U C66U, for which the yeast fitness was no more than 0.5. With C11U C31G C46G G52A C66U, the yeast fitness was no more than 0.5. With C11U A42C C49U, the yeast fitness was 0.734.

As for C11U C31U G39C A40U, the yeast fitness was determined as 0.544. With C11G G25A A45C, the yeast fitness was no more than 0.5. Regarding C11G C60G A65C, the yeast fitness is no more than 0.5. For the variant C11G G18C A21G A40U A70U, the yeast fitness is 0.509. In the case of C11G G48A C49G it was 0.587; in that of C11G U19C A40G C66G A69U, no more than 0.5.

C11U A45U A65U: the yeast fitness worked out at 0.82.

Regarding C11G C22G C66A A69U, the yeast fitness turned out to be 0.533. In the case of C11U C22U U54C G56C G58A it was no more than 0.5; in that of C11U A20U C24U C30U C33A U54A C61G, no more than 0.5. In the case of C11U C22G C34G A70C, the yeast fitness was no more than 0.5. For C11G A15C G48C C55G G67C A70U, the yeast fitness was no more than 0.5. Take C11U A20U G39A U64C A65C: the yeast fitness was no more than 0.5. With C11G U13A, the yeast fitness was 1.03. Take C11G U13G: the yeast fitness came to 0.599. Take C11G U16A C22U A45U: the yeast fitness was no more than 0.5.

For C11G U16C C22U G68U, the yeast fitness was no more than 0.5. Under C11G U16A C29U stands no more than 0.5; under C11U C22U C34A A40U, no more than 0.5; under C11G A21U U26C U47C G68C, no more than 0.5. Turning to C11G C34U A42C C66A, the yeast fitness is no more than 0.5. In the case of C11G C30U A37C A70U it was no more than 0.5. With C11G C66A A69U, the yeast fitness is no more than 0.5. In the case of C11U A20G C29G C34G U54C, the yeast fitness was no more than 0.5.

For the variant C11U A45G U53C, the yeast fitness is 0.637. Consider C11U G52A A65U, for which the yeast fitness worked out at 0.567. As for C11U C33U A36G G39A G44A, the yeast fitness is no more than 0.5.

Take C11G C60G G67C: the yeast fitness turned out to be 0.667. As for C11G C49G C66A G67U, the yeast fitness was no more than 0.5. For C11G C24U C55G, the yeast fitness was no more than 0.5.

With C11U A69C, the yeast fitness came out at 0.905.

In the case of C11G C30U C31G C33G A37U U64A, the yeast fitness is no more than 0.5. On to C11U A15C G17C C22U C34G, for which the yeast fitness was no more than 0.5.

For the variant C11G C24U G68C, the yeast fitness turned out to be 0.523. Turning to C11U G52A C60A, the yeast fitness was 0.593.
